Measurements: ChEMBL document CHEMBL2331322, “Synthesis and antimicrobial activity of some new benzo and naphthonitrile derivatives” (2013)
Converted amounts (≈) assume the structure as drawn.

What was measured:
Type in all cases: functional
Bacillus thuringiensis [1] = experiment: Antimicrobial activity against Bacillus thuringiensis at 1 mg/mL after 24 hrs by agar disc diffusion method; settings: read-out: DIZ
Method in brief: (§1)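 Sterile 5 mm filter paper disks were impregnated with test solution in DMF (1 mg/mL) and placed on agar plates seeded with the test organism, in triplicate. Bacteria were incubated at 37 °C for 24 h and fungi for […] (so in the source). The read-out was the average inhibition zone diameter around the disks, in mm.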

Bacillus subtilis [2] = experiment: Antimicrobial activity against Bacillus subtilis at 1 mg/mL after 24 hrs by agar disc diffusion method; settings: read-out: DIZ; method in brief: as §1
Botrytis fabae [3] = experiment: Antimicrobial activity against Botrytis fabae at 1 mg/mL […] by agar disc diffusion method; settings: read-out: DIZ
Fusarium oxysporum [4] = experiment: Antimicrobial activity against Fusarium oxysporum at 1 mg/mL after 48 hrs by agar disc diffusion method; settings: read-out: DIZ; method in brief: as §1
Bacillus subtilis [5] = experiment: Antimicrobial activity against Bacillus subtilis after 24 hrs by microdilution susceptibility test
Method in brief: (§2)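 MIC was determined by broth microdilution, using Müller–Hinton broth for bacteria and Sabouraud liquid medium for fungi. Stocks were made in DMF and serially diluted twofold. Wells were inoculated at 10⁶ CFU/mL and plates incubated at 36 °C for 24–48 h, with controls included. Only compounds giving agar-diffusion zones >14 mm were tested.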

Escherichia coli [6] = experiment: Antimicrobial activity against Escherichia coli after 24 hrs by microdilution susceptibility test; method in brief: as §2
Botrytis fabae [7] = experiment: Antimicrobial activity against Botrytis fabae after 48 hrs by microdilution susceptibility test; method in brief: as §2
Pseudomonas aeruginosa [8] = experiment: Antimicrobial activity against Pseudomonas aeruginosa after 24 hrs by microdilution susceptibility test; method in brief: as §2
Pseudomonas aeruginosa [9] = experiment: Antimicrobial activity against Pseudomonas aeruginosa at 1 mg/mL after 24 hrs by agar disc diffusion method; settings: read-out: DIZ; method in brief: as §1
Fusarium oxysporum [10] = experiment: Antimicrobial activity against Fusarium oxysporum after 48 hrs by microdilution susceptibility test; method in brief: as §2
Bacillus thuringiensis [11] = experiment: Antimicrobial activity against Bacillus thuringiensis after 24 hrs by microdilution susceptibility test; method in brief: as §2
Escherichia coli [12] = experiment: Antimicrobial activity against Escherichia coli at 1 mg/mL after 24 hrs by agar disc diffusion method; settings: read-out: DIZ; method in brief: as §1

MIC (Bacillus subtilis [5]) [µg/mL]	MIC (Escherichia coli [6]) [µg/mL]	MIC (Botrytis fabae [7]) [µg/mL]	MIC (Pseudomonas aeruginosa [8]) [µg/mL]	MIC (Fusarium oxysporum [10]) [µg/mL]	MIC (Bacillus thuringiensis [11]) [µg/mL]	Structure (SMILES)	zone of inhibition at 1000 µg/mL (Bacillus thuringiensis [1]) [mm]	zone of inhibition at 1000 µg/mL (Bacillus subtilis [2]) [mm]	zone of inhibition at 1000 µg/mL (Botrytis fabae [3]) [mm]	zone of inhibition at 1000 µg/mL (Fusarium oxysporum [4]) [mm]	MBC (Bacillus subtilis [5]) [µg/mL]	MBC (Escherichia coli [6]) [µg/mL]	zone of inhibition at 1000 µg/mL (Pseudomonas aeruginosa [9]) [mm]	zone of inhibition at 1000 µg/mL (Escherichia coli [12]) [mm]
25 (≈ 84.5 µM)	50 (≈ 169 µM)	50 (≈ 169 µM)	50 (≈ 169 µM)	25 (≈ 84.5 µM)	25 (≈ 84.5 µM)	N=c1[nH]c2nn(-c3ccc(Cl)cc3)nc2c2ccccc12	38	32	15	15	200 (≈ 676 µM)	200 (≈ 676 µM)	19	15
50 (≈ 182 µM)	50 (≈ 182 µM)	50 (≈ 182 µM)	50 (≈ 182 µM)	50 (≈ 182 µM)	50 (≈ 182 µM)	Cc1ccc(-n2nc3[nH]c(=N)c4ccccc4c3n2)cc1	26	30	20	19	200 (≈ 726 µM)	200 (≈ 726 µM)	15	15
50 (≈ 172 µM)	50 (≈ 172 µM)	25 (≈ 85.8 µM)	50 (≈ 172 µM)	25 (≈ 85.8 µM)	50 (≈ 172 µM)	COc1ccc(-n2nc3[nH]c(=N)c4ccccc4c3n2)cc1	35	33	15	19	200 (≈ 687 µM)	200 (≈ 687 µM)	15	19
50 (≈ 163 µM)	25 (≈ 81.6 µM)	25 (≈ 81.6 µM)	50 (≈ 163 µM)	25 (≈ 81.6 µM)	50 (≈ 163 µM)	N=c1[nH]c2nn(-c3ccc([N+](=O)[O-])cc3)nc2c2ccccc12	38	38	16	15	200 (≈ 653 µM)	200 (≈ 653 µM)	15	26
50 (≈ 151 µM)	100 (≈ 302 µM)	50 (≈ 151 µM)	100 (≈ 302 µM)	50 (≈ 151 µM)	50 (≈ 151 µM)	N#CC1c2ccccc2C(=N)C(C#N)(C#N)C1c1ccc(Cl)cc1 (stereo not given)	33	20	26	20	200 (≈ 605 µM)	200 (≈ 605 µM)	31	33
100 (≈ 306 µM)	100 (≈ 306 µM)	100 (≈ 306 µM)	100 (≈ 306 µM)	50 (≈ 153 µM)	100 (≈ 306 µM)	COc1ccc(C2C(C#N)c3ccccc3C(=N)C2(C#N)C#N)cc1 (stereo not given)	18	15	20	19	200 (≈ 613 µM)	200 (≈ 613 µM)	26	31
50 (≈ 139 µM)	100 (≈ 278 µM)	50 (≈ 139 µM)	100 (≈ 278 µM)	50 (≈ 139 µM)	50 (≈ 139 µM)	COc1cc(-c2c(C#N)c(N)c3ccccc3c2C#N)cc(OC)c1OC	35	26	28	33	200 (≈ 557 µM)	200 (≈ 557 µM)	32	35
50 (≈ 189 µM)	100 (≈ 378 µM)	100 (≈ 378 µM)	100 (≈ 378 µM)	100 (≈ 378 µM)	50 (≈ 189 µM)	N#C/C(=C\c1ccc(Cl)cc1)c1ccccc1C#N	20	21	26	15	200 (≈ 756 µM)	200 (≈ 756 µM)	20	15
100 (≈ 384 µM)	100 (≈ 384 µM)	100 (≈ 384 µM)	100 (≈ 384 µM)	50 (≈ 192 µM)	100 (≈ 384 µM)	COc1ccc(/C=C(\C#N)c2ccccc2C#N)cc1	18	26	25	20	100 (≈ 384 µM)	200 (≈ 768 µM)	26	19
100 (≈ 312 µM)	100 (≈ 312 µM)	100 (≈ 312 µM)	100 (≈ 312 µM)	100 (≈ 312 µM)	100 (≈ 312 µM)	COc1cc(/C=C(\C#N)c2ccccc2C#N)cc(OC)c1OC	15	20	20	19	200 (≈ 624 µM)	200 (≈ 624 µM)	18	16
